Among the data in ChEMBL document CHEMBL1155708, “Isoaurostatin, a novel topoisomerase inhibitor produced by Thermomonospora alba” (J Nat Prod, 2001) are IC50 values, retold here.

What is called pIC50 is −log10 of the IC50, conventionally taken in molar units.

Type in all cases: cell-based
For test [1], the target named is T1, DNA topoisomerase 1 (Homo sapiens, UniProt P11387).
T1 sequence (P11387 whole entry): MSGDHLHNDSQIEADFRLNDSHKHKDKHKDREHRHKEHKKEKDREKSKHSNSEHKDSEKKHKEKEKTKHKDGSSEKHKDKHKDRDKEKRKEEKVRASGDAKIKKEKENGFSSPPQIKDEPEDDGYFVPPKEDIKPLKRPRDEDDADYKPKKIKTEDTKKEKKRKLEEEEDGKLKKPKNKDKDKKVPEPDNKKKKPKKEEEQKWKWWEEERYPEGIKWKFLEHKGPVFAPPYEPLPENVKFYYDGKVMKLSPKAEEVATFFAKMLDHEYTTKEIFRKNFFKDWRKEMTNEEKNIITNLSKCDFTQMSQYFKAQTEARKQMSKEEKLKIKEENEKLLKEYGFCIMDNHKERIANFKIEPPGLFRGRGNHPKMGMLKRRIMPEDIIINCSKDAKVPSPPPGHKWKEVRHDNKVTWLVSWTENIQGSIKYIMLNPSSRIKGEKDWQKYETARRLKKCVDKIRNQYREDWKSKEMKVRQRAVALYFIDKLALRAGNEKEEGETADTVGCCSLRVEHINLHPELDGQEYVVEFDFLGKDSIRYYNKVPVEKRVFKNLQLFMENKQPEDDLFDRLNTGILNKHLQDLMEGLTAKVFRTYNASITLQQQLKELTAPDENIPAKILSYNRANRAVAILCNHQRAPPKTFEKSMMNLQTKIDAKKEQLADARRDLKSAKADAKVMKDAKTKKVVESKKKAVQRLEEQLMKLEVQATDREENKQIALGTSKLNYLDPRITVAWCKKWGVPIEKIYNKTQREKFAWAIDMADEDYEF
Kind of test: Inhibition topoisomerase 1 in human A549 cells assessed as conversion of supercoiled pBR322 DNA to relaxed form. The essentials: (§1)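 Topo I source: crude extract from cells grown 5 days, PBS-washed and pelleted (1 × 10^6 cells), then lysed 30 min on ice in Tris-HCl pH 7.5 buffer with MgCl2, EGTA, AEBSF, β-mercaptoethanol, 0.5% CHAPS and 10% glycerin. The cleared supernatant relaxes supercoiled pBR322 DNA. Products are resolved on agarose gel and scored by densitometry.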

In test [2] the target is T1, DNA topoisomerase 1. Kind of test: Inhibition topoisomerase 1 in human COLO201 cells assessed as conversion of supercoiled pBR322 DNA to relaxed form. An outline of the steps:
as §1

In test [3] the target is T1, DNA topoisomerase 1. Kind of test: Inhibition topoisomerase 1 in human HeLa cells assessed as conversion of supercoiled pBR322 DNA to relaxed form. An outline of the steps: as §1

pIC50: −log10 of the molar value.

For `O=C1Oc2cc(O)ccc2/C1=C\c1ccc(O)cc1` [ISOAUROSTATIN], the pIC50 in test [1], in test [2] and in test [3] was less than 3.40 in each case.

With `C=C1NC(=O)C(C)C(CCC(C)C(=O)/C=C/C(C)=C/CC(C)CCCCCCC)OC(=O)[C@H](CC(OS(=O)(=O)O)C(N)=O)NC(=O)[C@@H](C)CNC1=O` (stereo partly specified) [TOPOSTATIN], the pIC50 in test [1] is 4.26; in test [2], 4.30; in test [3] it was 4.54.
